RGS4 act: RGS4 potentiators or activators, primary screen, cell-based, HEK293 M3R inducible RGS4, calcium flux | carbachol calcium flux Fluo4; hits give low values | B-score at 10 µM | 310,000 tested, 0.92% active;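 active = B-score of the integrated calcium signal more than 4 SD below the library mean, with starting fluorescence not abnormally high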;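 also: negative B-score means reduced calcium response which marks RGS4 activation or potentiation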
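Material: Inducible-RGS4 HEK293 cells carrying M3 receptor; also added: carbachol at ECmax as muscarinic agonist stimulus; incubation: compound preincubation 20 min at room temperature before agonist; signal: Fluo4-AM (2 µM) calcium-flux fluorescence, kinetic read; measure: integrated calcium ratio converted to B score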
MrgX1 PAM: positive allosteric modulators of MrgX1, primary screen, HEK293 cells, Fluo-4 calcium flux | Mas-related G-protein coupled receptor member X1 (Homo sapiens), Q96LB2 | FDSS; hits give high values | B-score at 10 µM | 310,000 tested, 0.63% active | AID 588675, 2011;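 active = plate-corrected calcium response at least 3 library SD above typical, normal starting fluorescence, not activating the receptor alone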;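 also: compound read alongside a low EC10 to EC30 dose of BAM8-22 agonist; peak minus trough fluorescence over baseline measured at the second addition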
Target sequence (Q96LB2 whole entry, looked up): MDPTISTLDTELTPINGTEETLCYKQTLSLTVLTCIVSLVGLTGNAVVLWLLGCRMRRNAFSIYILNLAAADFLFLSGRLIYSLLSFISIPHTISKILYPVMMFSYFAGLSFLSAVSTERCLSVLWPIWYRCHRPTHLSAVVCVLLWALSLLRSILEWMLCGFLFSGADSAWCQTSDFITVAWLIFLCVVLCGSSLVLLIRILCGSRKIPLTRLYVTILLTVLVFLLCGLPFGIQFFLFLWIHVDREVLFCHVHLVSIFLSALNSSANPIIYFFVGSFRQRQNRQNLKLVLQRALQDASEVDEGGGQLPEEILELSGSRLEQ
MrgX1 agonist: agonists of human MrgX1 receptor, primary screen, HEK293 cells, Fluo-4 calcium flux | B-score at 10 µM | AID 588627, 2011 | 310,000 tested, 0.44% active | Mas-related G-protein coupled receptor member X1 (Homo sapiens), Q96LB2 | Fluo-4 calcium fluorescence, agonist mode; hits give high values;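 active = calcium response B-score plate-corrected fluorescence ratio at least 3 library SD, with starting fluorescence B-score inside 5 SD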
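Test system: HEK293 cells stably expressing human MrgX1 receptor; Input: fifteen thousand cells per well; Dosing: compound delivered in addition one of three; Schedule: overnight seeding, then 1 h dark dye loading; Technique: Fluo-4 NW calcium fluorescence; Measure: B-scored fluorescence response ratio; Controls: positive and negative controls per plate.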
RGS4 block: RGS4 inhibitors, primary screen, cell-based, HEK293 M3R inducible RGS4, calcium flux; Regulator of G-protein signaling 4 (Homo sapiens), P49798; Fluo-4 calcium flux; hits give high values; triggered by carbachol at its EC20; B-score at 10 µM; 310,000 tested, 0.45% active; AID 463165, 2010;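 active = B-score, a plate-corrected calcium signal, over three deviations above library mean, with baseline fluorescence within five deviations of library mean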;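 also: RGS4 expression induced by doxycycline in cells with stable M3 receptor; B-score is computed from the integrated fluorescence ratio over baseline after carbachol; higher B-score means a larger calcium signal and so more RGS4 inhibition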
Target sequence (P49798 whole entry, looked up): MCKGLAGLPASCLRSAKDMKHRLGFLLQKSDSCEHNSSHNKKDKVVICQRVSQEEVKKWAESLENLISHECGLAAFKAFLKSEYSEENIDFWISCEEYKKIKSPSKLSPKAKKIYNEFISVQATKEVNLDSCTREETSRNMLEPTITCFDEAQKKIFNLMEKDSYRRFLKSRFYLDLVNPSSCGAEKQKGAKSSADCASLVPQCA
MrgX1 antag: antagonists of human MrgX1 receptor, primary screen, HEK293 cells, Fluo-4 calcium flux | Mas-related G-protein coupled receptor member X1 (Homo sapiens), Q96LB2 | BAM8-22 antagonism; hits give low values | B-score at 10 µM | 310,000 tested, 1.3% active | AID 588676, 2011;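 active = calcium-response B-score plate-corrected more than 3 library SD below zero, starting fluorescence within 5 deviations, no agonist response on first addition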;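 also: peak minus trough fluorescence over baseline after final BAM8-22 challenge near maximal dose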
RGS4 block valid: enhanced carbachol calcium response, M3R/RGS4 cells, RGS4 inhibitor project, cell-based, validation screen, HEK293 M3R/RGS4, calcium flux; shares compounds with RGS4 block; carbachol calcium Fluo-4 fluorescence; carbachol added at its EC20; 0 = buffer wells, 100 = carbachol control; calcium response, % at 10 µM; 1,700 tested, 65% active; AID 492999, 2010;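 active = duplicate-averaged calcium response above the buffer-only control mean plus 5 SD of those controls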;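 also: integrated fluorescence ratio F max minus min over baseline F0; higher response in RGS4-induced cells means RGS4 inhibition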
RGS4 uninduced: carbachol calcium response in non-induced M3R cells, confirmation, counter-screen for RGS4 inhibitor project, cell-based, HEK293 M3R; activity (percent), % at 10 µM; shares compounds with RGS4 block; 1,900 tested, 20% active; carbachol calcium Fluo-4; submaximal (EC20) carbachol stimulus; buffer wells 0%, carbachol control wells 100%; AID 493000, 2010; call rule not given here;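 also: RGS4 induction absent so cells express M3R without RGS4; higher means more calcium signal and flags a non-specific hit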
M3R basal Ca ctr: signal in non-induced cells without carbachol, RGS4 inhibitor counter-screen; shares compounds with RGS4 block; HEK293 M3R/RGS4 non-induced, Fluo-4 calcium, no carbachol; normalised: buffer wells 0%, carbachol wells 100%; calcium response (agonist-mode artifact), % at 10 µM; 1,900 tested, 22% active; AID 493001;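 active = duplicate-averaged calcium rise in uninduced cells above buffer wells' mean plus 5 SD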
A number is an active result. In the library only some 3.5% were active in any assay of this set; here they are far more common.

Cn1c(OCc2ccco2)nc2c1c(=O)n(Cc1ccc(Cl)c(Cl)c1)c(=O)n2C was read as RGS4 act inactive, MrgX1 PAM inactive, MrgX1 agonist inactive, RGS4 block 5.94, MrgX1 antag inactive, RGS4 block valid 6.5%, RGS4 uninduced inactive and M3R basal Ca ctr inactive.
`CCOC(=O)C(=O)NNc1ccc(Cl)cc1` gave RGS4 act inactive, MrgX1 PAM inactive, MrgX1 agonist inactive, RGS4 block inactive and MrgX1 antag inactive.
Screening O=C1NC(c2ccccc2)=C(c2nc3ccccc3s2)C(c2ccc(O)cc2)N1 (configuration not stated) returned RGS4 act inactive, MrgX1 PAM inactive, MrgX1 agonist inactive, RGS4 block 8.59, MrgX1 antag inactive, RGS4 block valid 8.5%, RGS4 uninduced inactive and M3R basal Ca ctr 8.0%.
Screening Cc1cc(N2CCOCC2)n2ncc(-c3ccc(Cl)cc3)c2n1 returned RGS4 act inactive, MrgX1 PAM inactive, MrgX1 agonist inactive, RGS4 block inactive, MrgX1 antag inactive, RGS4 block valid inactive, RGS4 uninduced inactive and M3R basal Ca ctr inactive.
For O=S(=O)(c1cccc2cccnc12)N1CCCCC1 the results were RGS4 act inactive, MrgX1 PAM inactive, MrgX1 agonist inactive, RGS4 block inactive and MrgX1 antag inactive.
For Cc1cccc(NC(=O)c2ccc(S(=O)(=O)N(C)C)cc2)c1 the results were RGS4 act inactive, MrgX1 PAM inactive, MrgX1 agonist inactive, RGS4 block inactive and MrgX1 antag inactive.
`Cc1cccc(N2C(=O)N3[C@@H]4c5ccccc5OC[C@@H]4[C@@H](c4ccccc4)[C@]3(C)C2=O)c1` gave RGS4 act inactive, MrgX1 PAM inactive, MrgX1 agonist inactive, RGS4 block inactive, MrgX1 antag inactive, RGS4 block valid inactive, RGS4 uninduced inactive and M3R basal Ca ctr inactive.
Screening O=C(CSCC(=O)N1CCCCC1)Nc1nc(-c2ccc(Cl)s2)cs1 returned RGS4 act inactive, MrgX1 PAM inactive, MrgX1 agonist inactive, RGS4 block 9.34, MrgX1 antag inactive, RGS4 block valid inactive, RGS4 uninduced inactive and M3R basal Ca ctr inactive.
Screening COc1ccc2[nH]c(=O)c(C(c3nnnn3C(C)(C)C)N(Cc3ccco3)CC3CCCO3)cc2c1 (configuration not stated) returned RGS4 act inactive, MrgX1 PAM inactive, MrgX1 agonist inactive, RGS4 block inactive, MrgX1 antag inactive, RGS4 uninduced inactive and M3R basal Ca ctr 7.0%.
`CCCCC1=CC2=C(c3ccco3)C(=O)C(C)(OC(=O)c3ccc(OC)cc3)C(=O)C2=CN1C(CO)CO` (configuration not stated) gave RGS4 act inactive, MrgX1 PAM inactive, MrgX1 agonist inactive, RGS4 block inactive and MrgX1 antag inactive.
`CC(C)C(C(=O)NCC1CCCO1)N(CC1CCCO1)C(=O)CNS(=O)(=O)c1ccccc1` (configuration not stated) gave RGS4 act inactive, MrgX1 PAM inactive, MrgX1 agonist inactive, RGS4 block inactive and MrgX1 antag inactive.
`CCc1ccc(N2CC(C(=O)N/N=C/c3ccccc3)CC2=O)cc1` (configuration not stated) gave RGS4 act inactive, MrgX1 PAM inactive, MrgX1 agonist inactive, RGS4 block inactive and MrgX1 antag inactive.
For Nc1nc(Nc2ccccc2)sc1C(=O)c1ccccc1 the results were RGS4 act inactive, MrgX1 PAM inactive, MrgX1 agonist inactive, RGS4 block 13, MrgX1 antag inactive, RGS4 block valid 23%, RGS4 uninduced 38% and M3R basal Ca ctr inactive.
Screening Cn1c(CCNC(=O)c2ccco2)nc2cc(NC(=O)c3ccco3)ccc21 returned RGS4 act inactive, MrgX1 PAM inactive, MrgX1 agonist inactive, RGS4 block inactive, MrgX1 antag inactive, RGS4 block valid inactive, RGS4 uninduced inactive and M3R basal Ca ctr inactive.
`N#C/C(=C\c1ccccc1OCC(=O)O)c1nc2ccccc2[nH]1` gave RGS4 act inactive, MrgX1 PAM inactive, MrgX1 agonist inactive, RGS4 block inactive and MrgX1 antag inactive.
`CC1=NN(c2ccc(C(=O)O)cc2)C(=O)/C1=C\c1ccc(OC(=O)c2cccs2)cc1` gave RGS4 act inactive, MrgX1 PAM inactive, MrgX1 agonist inactive, RGS4 block 13, MrgX1 antag inactive, RGS4 block valid 24%, RGS4 uninduced inactive and M3R basal Ca ctr inactive.
Screening O=C(N/N=C/c1ccc(-c2cccc([N+](=O)[O-])c2)o1)[C@H]1C[C@@H]1c1ccccc1 returned RGS4 act inactive, MrgX1 PAM inactive, MrgX1 agonist inactive, RGS4 block 5.66, MrgX1 antag inactive, RGS4 block valid inactive, RGS4 uninduced inactive and M3R basal Ca ctr inactive.
Screening NNC(=O)c1cc2c(N3CCC(Cc4ccccc4)CC3)ncnc2s1 returned RGS4 act inactive, MrgX1 PAM inactive, MrgX1 agonist inactive, RGS4 block inactive and MrgX1 antag inactive.
For COc1ccc(C(=O)/C(=C\c2ccco2)N2C=CC=CC2=C(C#N)C#N)cc1 the results were RGS4 act inactive, MrgX1 PAM inactive, MrgX1 agonist inactive, RGS4 block 25, MrgX1 antag inactive, RGS4 block valid 37%, RGS4 uninduced inactive and M3R basal Ca ctr 20%.
Cc1ccc(-n2ncc3c(=O)[nH]c(SCC(=O)N4CCCc5ccccc54)nc32)cc1 was read as RGS4 act inactive, MrgX1 PAM inactive, MrgX1 agonist inactive, RGS4 block inactive, MrgX1 antag inactive, RGS4 uninduced inactive and M3R basal Ca ctr inactive.
`C=CCOc1ccc(/C=C2/C(=O)ON=C2C)cc1OC` gave RGS4 act inactive, MrgX1 PAM inactive, MrgX1 agonist inactive, RGS4 block 9.4, MrgX1 antag inactive, RGS4 block valid 18%, RGS4 uninduced inactive and M3R basal Ca ctr 16%.
Screening CNC(=O)c1[nH]cnc1C(=O)Nc1ccccn1 returned RGS4 act inactive, MrgX1 PAM inactive, MrgX1 agonist inactive, RGS4 block inactive, MrgX1 antag inactive, RGS4 block valid inactive, RGS4 uninduced inactive and M3R basal Ca ctr inactive.
